This is a sample that favours compounds with a hit; in the whole collection about 3.4% have one here.
Runt-SMMHC FRET: inhibitors of human RUNX1 Runt domain binding to CBFb-SMMHC | actives 0.74% (n = 220,000) | Q01196+Q13951 | Cerulean-Runt/Venus-CBFb-SMMHC FRET ratio 530/480, 1 h | inhibition, % at 20 µM;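 active = mean inhibition across duplicate retests at 20 µM reaching about 50%, limit read from the data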;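 also: 0% = DMSO wells and 100% = wells with excess untagged CBFb-SMMHC; inhibitors lower the FRET ratio by blocking Runt binding to CBFb-SMMHC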
RanGTP-Impb inh: inhibitors of RanGTP-importin-beta interaction, primary screen, biochemical, FRET, CFP-Ran, YFP-importin-beta, homogeneous | cell-free CFP-Ran/YFP-importin-beta FRET ratio | inhibition, % (test concentration not listed) | actives 1.1% (n = 300,000) | AID 2216;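 active = more than half of the replicate wells show a fall in the fluorescence ratio signal beyond about 16%, limit read from the data, passing the limit was not always enough; inconclusive = exactly half of the replicate wells pass the set limit; inactive = fewer than half of replicates pass the limit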;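 also: 0% = DMSO wells and 100% = Ran loaded with GDP instead of GTP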
PHOSPHO1 inh: PHOSPHO1 (human) inhibition; Q8TCT1; recombinant PHOSPHO1, absorbance phosphatase assay; inhibition, % at 13.3 µM; actives 1.1% (n = 290,000); AID 1565; in the data active = inhibition above about 60%
Target sequence (Q8TCT1 whole entry, looked up): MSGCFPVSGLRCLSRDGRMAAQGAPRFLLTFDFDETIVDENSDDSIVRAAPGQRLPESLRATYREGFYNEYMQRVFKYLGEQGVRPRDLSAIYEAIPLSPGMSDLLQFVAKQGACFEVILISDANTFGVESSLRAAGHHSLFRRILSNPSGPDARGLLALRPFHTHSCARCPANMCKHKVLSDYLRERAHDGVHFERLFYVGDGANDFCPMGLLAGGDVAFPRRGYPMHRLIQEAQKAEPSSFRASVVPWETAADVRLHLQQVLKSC
Wee1 degr inh: inhibitors of human Wee1 degradation | P30291 | HeLa Luc-Wee1K328M stability, luciferase luminescence; 100% = proteasome inhibitor MG132 effect | reporter increase, % at 5 µM | actives 1.2% (n = 220,000) | AID 1321;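 active = activation above the mean of all tested compounds plus 3 SD, set per screening run, cut at about 8.8% in these data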;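 also: cells exposed to compound for 20 h before luminescence read; 0% = DMSO alone and 100% = MG132 at 30 µM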
Runt-CBFb FRET: blocks binding of human RUNX1 Runt domain to CBFb; Q01196+Q13951; Cerulean-Runt/Venus-CBFb FRET ratio 530/480, 1 h; actives 0.46% (n = 220,000); inhibition, % at 20 µM;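 active = inhibition over about 50% at 20 µM in the single-dose screen, limit read from the data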;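 also: 0% = DMSO wells and 100% = excess unlabeled CBFb competitor control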
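test system = Cerulean-tagged RUNX1 Runt domain (FRET donor) fusion protein | reagent = Venus-CBFb binding partner, 100 nM | incubation = protein complex preformed 1 h, compound exposure 1 h, room temperature, dark | detection = FRET fluorescence | read-out basis = loss of energy transfer signal | controls = 5 µM unlabeled CBFb as full-inhibition high control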
Efa HMGR inh: E. faecalis class II HMG-CoA reductase inhibition | purified E. faecalis HMGR, NADPH absorbance 340 nm kinetic | AID 1066 | actives 0.41% (n = 190,000) | inhibition, % at 10 µM;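 active = inhibition above a set limit, the median over all tested compounds plus 3 SD, cut at about 9.5% in these data; inconclusive = no clear call, values can overlap the other calls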;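 also: enzyme runs in reverse so mevalonate oxidation gives rising NADPH absorbance; 0% = complete reaction with DMSO and 100% = background rate lacking mevalonate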
Numbers without * were called inactive; ? = inconclusive; . = not tested or not shown.

SMILES | Runt-SMMHC FRET | RanGTP-Impb inh | PHOSPHO1 inh | Wee1 degr inh | Runt-CBFb FRET | Efa HMGR inh
COc1ccc(CCNc2nc(C)cc(C)c2C#N)cc1OC | . | -1 | 18 | . | . | .
Cc1cc(CN2CCC(N3CCC(C(=O)NC4CC4)CC3)CC2)cc(C)c1O | . | 0 | 33 | . | . | .
Cc1cc(N2CCN(C(=O)c3ccco3)CC2)n2nc(-c3cccc(Cl)c3)cc2n1 | 1 | 1 | -12 | 9.2* | -2 | -2
CCOC(=O)C1(C)/C(=N/Nc2ccccc2Cl)C(=O)C(=O)N1c1ccccc1 (stereo unspecified) | -9 | -4 | 92* | 1 | 8 | 5
O=C(O)Cn1c2c(c3ccccc31)CCCC2 | 16 | 29* | -2 | 0 | -6 | -2
COc1cc(C(=O)NCCNc2nc3c(C)c(C)ccc3cc2C#N)cc(OC)c1OC | . | 2 | 14 | . | . | .
Cc1ccc(S(=O)(=O)N2CCCCC2C)cc1[N+](=O)[O-] (stereo unspecified) | . | 0 | 22 | . | . | .
COC(=O)c1c(C(=O)OC)c2ccccn2c1C(=O)c1ccc([N+](=O)[O-])cc1 | . | -1 | 28 | . | . | .
O=C(N/N=C\c1ccccc1F)c1ccc(-c2ccccc2)cc1 | . | . | 42 | . | . | .
CC1CCCN(CCCNC(=O)C2CC(=O)N(CCc3ccccc3)C2)C1 (stereo unspecified) | . | -2 | 24 | . | . | .
CCOCCCNC(=O)CN1CCN(Cc2ccc(Cl)cc2)C1=O | . | -4 | . | . | . | .
CC1CCC(NC(=O)COc2ccccc2C(N)=O)CC1 (stereo unspecified) | 2 | 5 | 24 | -1 | -1 | 4
N#Cc1cnc(N)c(Br)c1 | 1 | 5 | 24 | 11* | -1 | -3
CCN(CC)c1ccc2cc(/C(N)=N/NC(=O)c3cccs3)c(=O)oc2c1 | -102 | 159* | 10 | 2 | -39 | .
COc1ccc(-c2nc(CS(=O)CC(=O)NC3CCCCCC3)c(C)o2)cc1 (stereo unspecified) | . | -1 | 65* | . | . | .
Cc1ccc(O)c(-c2cc(C(=O)Nc3ccc(S(=O)(=O)Nc4nc(C)cc(C)n4)cc3)[nH]n2)c1 | -4 | 5 | 7 | 1 | -10 | 2
C=CCN(CC=C)c1nc2ccccc2nc1C(C#N)C(=O)OCCOC (stereo unspecified) | 61* | 20* | 35 | -2 | 18 | 0
COC(=O)c1ccccc1C(=O)N1CCCC(CNC(=O)c2ccc(F)cc2)C1 (stereo unspecified) | . | 2 | -20 | . | . | .
Cc1ccc(-n2c(-c3c(-c4ccccc4)noc3C)n[nH]c2=S)cc1 | 4 | 3 | 85* | -1 | 4 | -1
Cc1ccccc1NC(=O)Cn1c(CCC(=O)O)ccc1-c1cccs1 | 28 | 7 | 9 | -2 | 17 | 19*
O=C(c1cccs1)N(c1ccc(F)cc1)C1C=CS(=O)(=O)C1 (stereo unspecified) | 1 | -2 | 30 | -1 | 1 | 17*
CC(=O)Nc1ccc(NC2=CC(=O)CC(C)(C)C2)cc1 | -2 | 50* | 0 | 0 | 0 | -1
COc1ccc(S(=O)(=O)N2CCCC(C(=O)NCc3ccccn3)C2)cc1 (stereo unspecified) | 4 | 0 | 29 | 4 | 1 | -5
Cn1nnc2cc(C(=O)Nc3ccc4ccccc4c3)ccc21 | 0 | 3 | 29 | 8 | 1 | 13*
Cc1ccc(SCc2c(C(=O)N/N=C/c3ccc4c(c3)OCO4)nnn2-c2nonc2N)cc1 | . | 1 | 40 | . | . | .
SMILES | Runt-SMMHC FRET | RanGTP-Impb inh | PHOSPHO1 inh | Wee1 degr inh | Runt-CBFb FRET | Efa HMGR inh
O=C(c1ccc2nc(-c3ccco3)c(-c3ccco3)nc2c1)N1CCN(c2ccccc2)CC1 | -12 | 23* | 0 | 3 | 12 | -7
CCOc1ccccc1CN1CCN(C2CCSCC2)CC1CCO (stereo unspecified) | 3 | -1 | 28 | -2 | 0 | 0
COc1ccc(CN(C(=O)c2snc(C(N)=O)c2N)C(C(=O)NC(C)(C)C)c2ccco2)cc1 (stereo unspecified) | 2 | ? | 15 | -2 | -5 | 3
CCN1CCc2c(sc(NC(=O)COc3ccccc3)c2C(=O)OC)C1 | . | 87* | 58 | . | . | .
CC[n+]1cc(-c2ccccc2)nc(N2CCOCC2)n1 | 4 | 5 | 100* | -3 | 3 | 1
O=C1CC2(CCCCC2)Oc2ccc(Cl)cc21 | . | 3 | . | . | . | .
